In ChEMBL document CHEMBL3868592, “Analogues of Marine Guanidine Alkaloids Are in Vitro Effective against Trypanosoma cruzi and Selectively Eliminate Leishmania (L.) infantum Intracellular Amastigotes” (J Nat Prod, 2016):
Active and inactive are the calls of the source. The calls are words filed in the database; no cut-off is given here.

Key:
Leishmania infantum [1] = assay: Antileishmanial activity against Leishmania infantum MHOM/BR/1972/LD amastigote forms infected in BALB/c mouse peritoneal macrophages assessed as reduction in parasite viability after 120 hrs by giemsa staining based light microscopy; format: functional
In short: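 BALB/c peritoneal macrophages seeded at 1×10^5/well for 24 h, then infected with hamster spleen-derived amastigotes (1:10 macrophage:amastigote, 24 h, 37 °C, 5% CO2). Compound exposure for 120 h, highest 100 μM. Cells MeOH-fixed and Giemsa-stained; infected macrophages counted out of 400 cells. IC50 from sigmoidal dose-response; at least two independent assays.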

Trypanosoma cruzi [2] = assay: Antitrypanosomal activity against Trypanosoma cruzi Y trypomastigote forms infected in monkey LLC-MK2 cells assessed as reduction in parasite viability after 24 hrs by resazurin assay; format: functional, cell-based; details: LLC-MK2, 24 h
In short: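 Y-strain trypomastigotes from LLC-MK2 cultures seeded at 1×10^6/well in RPMI-1640. Compounds up to 150 μM, 24 h at 37 °C, 5% CO2. Viability by resazurin (0.011% in PBS), read at 570 nm against drug-free and cell-free wells; 0.5% DMSO control. IC50 by sigmoidal dose-response curve fitting.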

Leishmania infantum [3] = assay: Antileishmanial activity against Leishmania infantum MHOM/BR/1972/LD promastigote forms […] assessed as reduction in parasite viability after 48 hrs by MTT assay; format: functional
In short: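 Late-growth-phase promastigotes (passage 5) seeded at 1×10^6/well in M-199. Compounds dissolved in DMSO, tested up to 100 μM, 48 h at 24 °C. Viability by MTT, OD 570 nm, against drug-free (100%) and cell-free blank wells; 0.5% DMSO control. IC50 from sigmoidal dose-response curves; ≥2 independent assays.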

Peritoneal macrophage [4] = assay: Antiinflammatory activity in BALB/c mouse peritoneal macrophages co-cultivated with splenocytes assessed as decrease in INF-gamma release at 15 uM after 48 hrs by flow cytometric analysis; format: functional
In short: (§1)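 Peritoneal macrophages from BALB/c mice seeded at 1.5×10^5 cells/well; after 24 h, infected where applicable with L. infantum spleen-derived amastigotes at 1:10 (macrophage:amastigote). After 24 h, cocultured where applicable with splenocytes at 6:1. Compound added for 48 h. Supernatant cytokines quantified with an inflammatory cytometric bead array by flow cytometry. Sham-treated infected macrophages served as reference.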

[5] = Cytotoxicity against mouse NCTC-929 cells assessed as decrease in cell viability after 48 hrs by MTT assay; format: toxicity
In short: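 NCTC clone 929 murine cells seeded at 6×10^4/well. Compound up to 150 μM for 48 h at 37 °C, 5% CO2. Viability read by MTT. CC50 from sigmoidal dose-response; mean of at least two independent experiments.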

Leishmania infantum [6] = assay: Induction of mitochondrial membrane potential loss in Leishmania infantum MHOM/BR/1972/LD promastigote form at 34 uM incubated for 60 mins by rhodamine-123 dye based fluorimetric assay; format: functional
In short: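 Promastigotes (2×10^6/mL) in HBSS-glucose exposed to compound for 60 min at 25 °C. Rhodamine-123 (0.3 μg/mL) then added, cells washed and resuspended in HBSS-Glc, and fluorescence read at ex 485/em 520 nm. Sodium azide 10 mM as positive control; background, DMSO and untreated controls included. Triplicates.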

Leishmania infantum [7] = assay: Induction of ROS generation in Leishmania infantum MHOM/BR/1972/LD promastigote form at 34 uM incubated for […] by H2DCF-DA probe based fluorimetric assay relative to untreated control; format: functional
In short: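 Promastigotes (2×10^6/well) washed in HBSS and exposed to compound for 60 min. H2DCFDA (5 μM) then added for 15 min. Fluorescence read at ex 485/em 520 nm. Sodium azide 10 mM as positive control; background, DMSO, untreated and cell-free controls included. Triplicates.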

[8] = Selectivity index, ratio of CC50 for mouse NCTC-929 cells to IC50 for Trypanosoma cruzi Y trypomastigote form infected in monkey LLC-MK2 cells; format: functional
Leishmania infantum [9] = assay: Induction of plasma membrane permeability in Leishmania infantum MHOM/BR/1972/LD promastigote form assessed as increase in fluorescence intensity at 34 uM measured every 20 mins for 60 mins by SYTOX green dye based fluorimetric assay relative to control; format: functional
In short: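 Late-growth-phase promastigotes (passage 7) washed in PBS, seeded at 2×10^6/well and loaded with 1 μM SYTOX Green for 15 min at 24 °C. Compound added; fluorescence (ex 485/em 520 nm) read every 20 min over 60 min. 0.1% Triton X-100 defined maximal permeabilization. Background, DMSO, untreated and cell-free controls included. Triplicates.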

Peritoneal macrophage [10] = assay: Antiinflammatory activity in BALB/c mouse peritoneal macrophages infected with Leishmania infantum MHOM/BR/1972/LD amastigote form cocultivated with splenocytes assessed as decrease in INF-gamma release at 15 uM after 48 hrs by flow cytometric analysis; format: functional; in short: as §1
Splenocyte = assay: Antiinflammatory activity in splenocytes (unknown origin) assessed as decrease in MCP1 release at 15 uM after 48 hrs by flow cytometric analysis; format: functional, cell-based
[11] = Selectivity index, ratio of CC50 for mouse NCTC-929 cells to IC50 for Leishmania infantum MHOM/BR/1972/LD amastigote forms infected in BALB/c mouse macrophages; format: functional
Trypanosoma cruzi [12] = assay: Potency index, ratio of benznidazole IC50 to compound IC50 for Trypanosoma cruzi Y trypomastigote forms infected in monkey LLC-MK2 cells; format: functional

`F[B-](F)(F)F.c1ccc([C@@H]2C[C@@H]3CC[C@@H]4C[C@H](c5ccccc5)NC(=[NH+]2)N43)cc1` gave an IC50 (Leishmania infantum [1]) of 2 µM, an IC50 (Trypanosoma cruzi [2]) of 9 µM and an IC50 (Leishmania infantum [3]) of 34 µM. For the same molecule, the Activity (Peritoneal macrophage [4]) was “Active”, the CC50 at 48 h [5] was 45 µM and the Activity (Leishmania infantum [6]) was 70%. For the same molecule, the Activity (Leishmania infantum [7]) was 60%, the “Ratio CC50/IC50” value [8] was 5 and the Activity (Leishmania infantum [9]) was 10%. For the same molecule, the Activity (Peritoneal macrophage [10]) was “Active”, the Activity (Splenocyte) was “Active” and the “Ratio CC50/IC50” value [11] was 20.

`CCCCCCCCCc1cc(CCCO)nc(N)n1` gave an IC50 (Leishmania infantum [1]) of 5 µM, an IC50 (Trypanosoma cruzi [2]) of 8 µM and an IC50 (Leishmania infantum [3]) of 42 µM. The CC50 at 48 h [5] was 42 µM, the “Ratio CC50/IC50” value [8] was 5 and the “Ratio CC50/IC50” value [11] was 8.

`C[C@@H]1C[C@@H]2CC[C@@H]3C[C@H](CCCCO[Si](C(C)(C)C)(C(C)(C)C)C(C)(C)C)NC(=[NH+]1)N32.F[B-](F)(F)F` showed an IC50 (Leishmania infantum [1]) of 18 µM, an IC50 (Trypanosoma cruzi [2]) of 4 µM and an IC50 (Leishmania infantum [3]) of 7 µM. The CC50 at 48 h [5] was 65 µM, the “Ratio CC50/IC50” value [8] was 16 and the “Ratio CC50/IC50” value [11] was 4.

With `CCCCCCCCCC(=O)OCCCC[C@H]1C[C@H]2CC[C@H]3C[C@@H](C)[NH+]=C(N1)N23.F[B-](F)(F)F` the “Ratio IC50” value (Trypanosoma cruzi [12]) was 4, the IC50 (Leishmania infantum [1]) was greater than 100 µM and the IC50 (Trypanosoma cruzi [2]) was 4 µM. The IC50 (Leishmania infantum [3]) was 59 µM, the CC50 at 48 h [5] was 84 µM and the “Ratio CC50/IC50” value [8] was 28.

In the case of `C[C@H](O)CCCCC[C@@H]1C[C@H]2CC[C@H]3C[C@@H](C)NC(=[NH+]1)N23.F[B-](F)(F)F`, the IC50 (Leishmania infantum [1]) is reported as 49 µM, the IC50 (Trypanosoma cruzi [2]) is reported as greater than 100 µM and the IC50 (Leishmania infantum [3]) is reported as greater than 100 µM. The CC50 at 48 h [5] was greater than 150 µM and the “Ratio CC50/IC50” value [11] was greater than 3.

For `CCCCCC(=O)OCCCC[C@H]1C[C@H]2CC[C@H]3C[C@@H](C)[NH+]=C(N1)N23.F[B-](F)(F)F`, the IC50 (Leishmania infantum [1]) was greater than 100 µM, the IC50 (Trypanosoma cruzi [2]) was 22 µM and the IC50 (Leishmania infantum [3]) was 109 µM. The CC50 at 48 h [5] was greater than 150 µM and the “Ratio CC50/IC50” value [8] was greater than 7.

With `CCCCCCCCCCCC(=O)OCCCC[C@H]1C[C@H]2CC[C@H]3C[C@@H](C)[NH+]=C(N1)N23.F[B-](F)(F)F` the “Ratio IC50” value (Trypanosoma cruzi [12]) was 4, the IC50 (Leishmania infantum [1]) was greater than 100 µM and the IC50 (Trypanosoma cruzi [2]) was 4 µM. The IC50 (Leishmania infantum [3]) was 48 µM, the CC50 at 48 h [5] was 57 µM and the “Ratio CC50/IC50” value [8] was 19.

For `CC(C)=CCC/C(C)=C/CNC(=N)N.Cl`, the IC50 (Leishmania infantum [1]) was 19 µM, the IC50 (Trypanosoma cruzi [2]) was 35 µM and the IC50 (Leishmania infantum [3]) was 9 µM. For the same molecule, the CC50 at 48 h [5] was 116 µM, the “Ratio CC50/IC50” value [8] was 3 and the “Ratio CC50/IC50” value [11] was 6.

With `CCCCCCCCCCCCCCCCOP(=O)([O-])OCC[N+](C)(C)C` [MILTEFOSINE] the IC50 (Leishmania infantum [1]) was 17 µM, the CC50 at 48 h [5] was 122 µM and the “Ratio CC50/IC50” value [11] was 7.

For `CCCC(=O)OCCCC[C@H]1C[C@H]2CC[C@H]3C[C@@H](C)[NH+]=C(N1)N23.F[B-](F)(F)F`, the IC50 (Leishmania infantum [1]) was greater than 100 µM, the IC50 (Trypanosoma cruzi [2]) was 49 µM and the IC50 (Leishmania infantum [3]) was greater than 100 µM. The CC50 at 48 h [5] was greater than 150 µM and the “Ratio CC50/IC50” value [8] was greater than 2.

In the case of `CC(=O)OCCCC[C@H]1C[C@H]2CC[C@H]3C[C@@H](C)[NH+]=C(N1)N23.F[B-](F)(F)F`, the IC50 (Leishmania infantum [1]) is reported as greater than 100 µM, the IC50 (Trypanosoma cruzi [2]) is reported as 88 µM and the IC50 (Leishmania infantum [3]) is reported as greater than 100 µM. For the same molecule, the CC50 at 48 h [5] was greater than 150 µM and the “Ratio CC50/IC50” value [8] was greater than 2.

For `CCCCCCCC(=O)OCCCC[C@H]1C[C@H]2CC[C@H]3C[C@@H](C)[NH+]=C(N1)N23.F[B-](F)(F)F`, the IC50 (Leishmania infantum [1]) was greater than 100 µM, the IC50 (Trypanosoma cruzi [2]) was 8 µM and the IC50 (Leishmania infantum [3]) was 53 µM. The CC50 at 48 h [5] was 100 µM and the “Ratio CC50/IC50” value [8] was 12.

`C[C@@H]1C[C@@H]2CC[C@@H]3C[C@H](CCCCO)NC(=N1)N32` gave an IC50 (Leishmania infantum [1]) greater than 100 µM, an IC50 (Trypanosoma cruzi [2]) greater than 100 µM and an IC50 (Leishmania infantum [3]) greater than 100 µM. The CC50 at 48 h [5] was greater than 150 µM.

Work on `C[C@@H]1CCC[C@]2(CCN3CC[C@]4(CCC[C@@H](C)O4)NC3=N2)O1` yielded an IC50 (Leishmania infantum [1]) greater than 100 µM, an IC50 (Trypanosoma cruzi [2]) greater than 100 µM and an IC50 (Leishmania infantum [3]) greater than 100 µM. It also gave a CC50 at 48 h [5] greater than 150 µM.

Molecule `CCCCCCCCC[C@@H]1C[C@@H]2CC[C@H]3C(C(=O)O)[C@@H](C)N=C(N1)N23` (single isomer, unassigned; 16) has an IC50 (Leishmania infantum [1]) greater than 100 µM, an IC50 (Trypanosoma cruzi [2]) of 69 µM and an IC50 (Leishmania infantum [3]) of 47 µM. For the same molecule, the CC50 at 48 h [5] was 60 µM and the “Ratio CC50/IC50” value [8] was 0.9.

For `C=CCOC(=O)C1=C(CCCCC[C@@H](C)O[Si](C(C)(C)C)(C(C)(C)C)C(C)(C)C)NC2=[N+]3[C@H](CC[C@@H]13)C[C@H](C)N2.CC(=O)[O-]`, the “Ratio IC50” value (Trypanosoma cruzi [12]) was 17, the IC50 (Leishmania infantum [1]) was 0.8 µM and the IC50 (Trypanosoma cruzi [2]) was 0.9 µM. For the same molecule, the IC50 (Leishmania infantum [3]) was greater than 100 µM, the CC50 at 48 h [5] was 2 µM and the “Ratio CC50/IC50” value [8] was 2. The “Ratio CC50/IC50” value [11] was 3.

Work on `C1CC[C@]2(C[C@H]3CC[C@H]4C[C@@]5(CCCCO5)[NH+]=C(N2)N34)OC1.F[B-](F)(F)F` yielded an IC50 (Leishmania infantum [1]) of 8 µM, an IC50 (Trypanosoma cruzi [2]) greater than 100 µM and an IC50 (Leishmania infantum [3]) greater than 100 µM. For the same molecule, the CC50 at 48 h [5] was greater than 150 µM and the “Ratio CC50/IC50” value [11] was greater than 19.

In the case of `CCCCCCCCC[C@@H]1C[C@@H]2CC[C@H]3C(C(=O)O)[C@@H](C)N=C(N1)N23.O=C(O)C(F)(F)F` (single isomer, unassigned; 15), the IC50 (Leishmania infantum [1]) is reported as 24 µM, the IC50 (Trypanosoma cruzi [2]) is reported as 79 µM and the IC50 (Leishmania infantum [3]) is reported as 57 µM. For the same molecule, the CC50 at 48 h [5] was 70 µM, the “Ratio CC50/IC50” value [8] was 0.9 and the “Ratio CC50/IC50” value [11] was 3.

In the case of `O=C(Cn1ccnc1[N+](=O)[O-])NCc1ccccc1` [BENZNIDAZOLE], the IC50 (Trypanosoma cruzi [2]) is reported as 16 µM, the CC50 at 48 h [5] is reported as greater than 150 µM and the “Ratio CC50/IC50” value [8] is reported as greater than 9.
